# Reference: publication PMC7709506 (ESMO Open, 2020)
# Legend:
# [1] = Plasma pharmacokinetics after single and multiple dosing; assay type: in vivo, human; conditions: for Accumulation ratio, geometric mean (CV %): AUC0–last day 15 / day 1; for Mean (SD) metabolite to parent ratio: ORM-21444 AUC0–last / ODM-203 AUC0–last
# Method in brief: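 Oral once-daily test compound. Capsule single dose on day 1 after a low-phosphate light breakfast. In tablet cohorts, one capsule dose was followed a week later by continuous daily tablets from 200 mg. Plasma sampled on day 1 and day 8 or 15 predose and 0.1–24 h post-dose, plus predose from day 8. Cmax, Tmax and AUC0–last (linear trapezoidal) were log-transformed. Accumulation = day 15/day 1 AUC; metabolite ratio = metabolite/parent AUC.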
# [2] = system: advanced or metastatic solid tumours; assay: Preliminary antitumour activity; assay type: in vivo, human
# FGFR and VEGFR pathways = assay: Soluble biomarkers of FGFR and VEGFR pathways; parameters: species or system human; conditions: in vivo
# Method in brief: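 Plasma FGF23, sVEGFR2, sVEGFR1, VEGF, FGF2 and PGF were sampled at baseline, day 8 and day 29 during oral test compound dosing and analysed in batches during or at study end. Values are expressed as percentage change from baseline (day 1 predose).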
# [3] = system: cell lines with increased FGFR activity; conditions: cell lines with increased FGFR activity and known dependency on FGFR signalling; cited from earlier work
compound,measurement,setting,value
Cn1cc(-c2ccc3c(c2)ncn3-c2cc(NS(=O)(=O)C3CC3)cc(-c3ccc(F)cc3F)c2)cn1 [ODM-203],interindividual variability of steady-state AUC (coefficient of variation),[1]; 400 mg tablet group at day 15,90%
same,"Accumulation ratio, geometric mean (CV %)",[1]; tablet 200 mg (n=3),2.3 (23)
same,"Accumulation ratio, geometric mean (CV %)",[1]; tablet 300 mg (n=3),2.3 (123)
same,"Accumulation ratio, geometric mean (CV %)",[1]; tablet 400 mg (n=24),5.5 (76)
same,Mean (SD) metabolite to parent ratio,"[1]; tablet 200 mg, Day 1 (n=3)",0.043 (0.022)
same,Mean (SD) metabolite to parent ratio,"[1]; tablet 200 mg, Day 15 (n=3)",0.085 (0.043)
same,Mean (SD) metabolite to parent ratio,"[1]; tablet 300 mg, Day 1 (n=3)",0.061 (0.030)
same,Mean (SD) metabolite to parent ratio,"[1]; tablet 300 mg, Day 15 (n=3)",0.094 (0.004)
same,Mean (SD) metabolite to parent ratio,"[1]; tablet 400 mg, Day 1 (n=25)",0.048 (0.034)
same,Mean (SD) metabolite to parent ratio,"[1]; tablet 400 mg, Day 15 (n=24)",0.117 (0.031)
same,average Tmax in different cohorts,[1]; after a single dose,6 to 10 h
same,individual Tmax range,[1]; after a single dose,3 to 24 h
same,average accumulation ratios,"[1]; based on AUC0–last, different cohorts",2.3–5.5
same,tablet formulation compared with capsule formulation,[1]; in vivo,higher exposure and lower variability
same,AUC ratio (metabolite ORM-21444 to ODM-203),[1]; steady state,less than 0.15
same,half-life,"[1]; suggested by accumulation ratios, different cohorts",30 to 70 h
same,"Cmax, geometric mean (CV %)","[1]; tablet 200 mg, Day 1 (n=3)",1539 (9) ng/mL
same,"Median (min, max) Tmax","[1]; tablet 200 mg, Day 1 (n=3)",8.0 (7.7 to 11.1) h
same,"Cmax, geometric mean (CV %)","[1]; tablet 200 mg, Day 15 (n=3)",3118 (28) ng/mL
same,Mean (SD) Caverage,"[1]; tablet 200 mg, Day 15 (n=3)",2560 (719) ng/mL
same,"Median (min, max) Tmax","[1]; tablet 200 mg, Day 15 (n=3)",8.0 (6.0 to 11.2) h
same,"Cmax, geometric mean (CV %)","[1]; tablet 300 mg, Day 1 (n=3)",2608 (46) ng/mL
same,"Median (min, max) Tmax","[1]; tablet 300 mg, Day 1 (n=3)",6.0 (4.1 to 6.1) h
same,"Cmax, geometric mean (CV %)","[1]; tablet 300 mg, Day 15 (n=3)",4906 (148) ng/mL
same,Mean (SD) Caverage,"[1]; tablet 300 mg, Day 15 (n=3)",5652 (5460) ng/mL
same,"Median (min, max) Tmax","[1]; tablet 300 mg, Day 15 (n=3)",6.1 (3.1 to 8.7) h
same,"Cmax, geometric mean (CV %)","[1]; tablet 400 mg, Day 1 (n=25)",1933 (49) ng/mL
same,"Median (min, max) Tmax","[1]; tablet 400 mg, Day 1 (n=25)",6.3 (3.1 to 24.7) h
same,"Cmax, geometric mean (CV %)","[1]; tablet 400 mg, Day 15 (n=24)",9070 (81) ng/mL
same,Mean (SD) Caverage,"[1]; tablet 400 mg, Day 15 (n=24)",8928 (5148) ng/mL
same,"Median (min, max) Tmax","[1]; tablet 400 mg, Day 15 (n=24)",6.0 (0.0 to 23.3) h
same,overall response rate,"[2]; RECIST, all evaluable (7/76 patients)",9.2%
same,disease control rate,[2]; all evaluable,57.9%
same,median progression-free survival,[2]; non-FGFR patients,12.4 weeks
same,disease control rate,[2]; non-FGFR tumours,52.3%
same,overall response rate,[2]; non-FGFR tumours (3/44),6.8%
same,patients without disease progression at 16 weeks,[2]; non-FGFR tumours (16/42),38.1%
same,patients without disease progression at 16 weeks,[2]; overall (24/71),33.8%
same,median progression-free survival,[2]; patients with FGFR aberration(s),16.1 weeks
same,disease control rate,[2]; tumours with FGFR aberrations,65.6%
same,overall response rate,[2]; tumours with FGFR aberrations (4/32),12.5%
same,patients without disease progression at 16 weeks,[2]; tumours with FGFR aberrations (8/29),27.6%
same,"percentage mean changes in soluble markers FGF23, VEGFR2, VEGF and PGF",FGFR and VEGFR pathways,appeared to be dose dependent
same,cell proliferation,[3],suppresses cell proliferation
